The nature of series [1]: Negative allosteric modulation of human GluN1a/GluN2B receptor expressed in CHO cells assessed as inhibition of glutamate and glycine-induced calcium flux preincubated for 5 mins followed by glutamate and glycine addition and measured after 5 mins by calcium 5 dye based FLIPR assay. In kind it is cell-based. The essentials: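 Tet-On CHO T-Rex cells expressing hGluN1a with GluN2A, 2B, 2C or 2D, plated at 20,000 cells/well and induced 24 h before the assay in the presence of ketamine. Cells loaded 1 h at room temperature with Calcium 5 dye, pH 7.4 HEPES buffer. Compound added 5 min, then glutamate (~EC80) plus 10 µM glycine for 5 min; FLIPR fluorescence normalized to control wells. Three independent runs in duplicate (two for some).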

A short description of series [2]: Solubility of compound in phosphate buffer at pH 2 measured after 3 days. In kind it is physicochemical. Conditions: time 3 day. An outline of the steps: (§1)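 Solubility in aqueous buffer at pH 2 and pH 7, and in simulated gastric and intestinal fluids.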
Series [3] can be described thus: Solubility of compound in phosphate buffer at pH 7 measured after 3 days. Format: physicochemical. Conditions: time 3 day. The essentials:
as §1

Series [4] can be described thus: Efflux ratio of apparent permeability across basolateral to apical side over apical to basolateral side in MDCK-MDR1 cells at 5 uM measured after 60 mins by LC-MS/MS analysis. In kind it is ADME, cell-based, Canis lupus familiaris. Conditions: dog. The essentials: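 MDCK-MDR1 cells, passages 6-30, seeded at 3.4×10^5 cells/cm² and cultured 3 days. Test compound at 5 µM final (1% DMSO) in HBSS, pH 7.4, applied to the donor side. A→B and B→A runs at 37 °C for 60 min, in duplicate, quantified by LC/MS/MS. Efflux ratio taken as B-A/A-B; monolayer integrity checked by lucifer yellow.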

Series [5] concerns the target Voltage-gated inwardly rectifying potassium channel KCNH2 (Homo sapiens, UniProt Q12809). Put plainly: Inhibition of human ERG expressed in CHO cells measured after 5 mins by Qpatch method. Format: cell-based. An outline of the steps: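 CHO cells stably expressing hERG, whole-cell QPatch. Vehicle applied 5 min, then 0.3, 3.0, 10 and 30 µM in rising order, each concentration applied twice. Current measured after 5 min as the average of 3 voltage pulses; block taken relative to vehicle pretreatment, mean ± SEM.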

Series [6] can be described thus: Displacement of 3-[3H] 1-(azetidin-1-yl)-2-[6-(4-fluoro-3-methyl-phenyl)pyrrolo[3,2-b]pyridin-1-yl]ethanone from GluN1a/GluN2B receptor in rat cortex membranes measured after 2 hrs by liquid scintillation counting method. In kind it is cell membranes. An outline of the steps: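 Rat adult cortex was homogenized in 50 mM Tris pH 7.4, and membranes were washed by centrifugation. Membranes were incubated with the [3H] pyrrolopyridine tracer and test compound for 2 h at room temperature with shaking. Non-specific binding was defined with 10 µM CP-101,606. Bound tracer was separated by filtration on PEI-soaked GF/B filters and counted by liquid scintillation. Ki was obtained from a competition fit using tracer Kd; three independent runs in duplicate.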

The nature of series [7]: Metabolic stability in human liver microsomes assessed as extraction ratio at 1 uM after 5 to 60 mins in presence of NADPH by LC-MS/MS analysis. Conditions: time 5-60 min, read-out: ERH. Format: ADME, Microsome. The essentials:
(§2)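 Human and rat liver microsomes, run in duplicate; stability reported as microsomal extraction ratio.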

Series [8] is described as follows: Metabolic stability in rat liver microsomes assessed as extraction ratio at 1 uM after 5 to 60 mins in presence of NADPH by LC-MS/MS analysis. In kind it is ADME, Microsome. Conditions: time 5-60 min, read-out: ERH. The essentials: as §2
Series [9] in a line: Clearance in Sprague-Dawley rat at 0.5 mg/kg, iv using 30% SBE-beta-CD formulation by LC-MS/MS analysis. Format: ADME, organism-based. The note with it: in vivo. An outline of the steps: (§3)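 Rat IV/PO PK at 0.5 mg/kg IV and 2.5 mg/kg PO, dosed in 30% SBE-β-CD, n=3.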
Series [10] in a line: Volume of distribution at steady state in Sprague-Dawley rat at 0.5 mg/kg, iv or 2.5 mg/kg, po using 30% SBE-beta-CD formulation by LC-MS/MS analysis. Format: ADME, organism-based. The note with it: in vivo, read-out: Vdss. The essentials: (§4)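 Rat PK at 0.5 mg/kg i.v. and 2.5 mg/kg p.o., vehicle 30% SBE-β-CD. n=3, values given as mean ± SD.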
Series [11] in a line: Half life in Sprague-Dawley rat at 0.5 mg/kg, iv or 2.5 mg/kg, po using 30% SBE-beta-CD formulation by LC-MS/MS analysis. In kind it is ADME, organism-based. Conditions: in vivo. An outline of the steps: (§5)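 Rats dosed 0.5 mg/kg i.v. and 2.5 mg/kg p.o., n=3 ± SD. Default vehicle is 20% HP-β-CD; one PK set used 1:1 PEG400/water and another 30% SBE-β-CD.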
Series [12] in a line: Cmax in Sprague-Dawley rat at 0.5 mg/kg, iv or 2.5 mg/kg, po using 30% SBE-beta-CD formulation by LC-MS/MS analysis. In kind it is ADME, organism-based. Further details: dose 2.5 mg/kg. Conditions: in vivo. The essentials: as §3
The nature of series [13]: AUC (infinity) in Sprague-Dawley rat at 0.5 mg/kg, iv or 2.5 mg/kg, po using 30% SBE-beta-CD formulation by LC-MS/MS analysis. In kind it is ADME, organism-based. Further details: dose 2.5 mg/kg. Conditions: in vivo. An outline of the steps:
as §3

Series [14] in a line: Tmax in Sprague-Dawley rat at 0.5 mg/kg, iv or 2.5 mg/kg, po using 30% SBE-beta-CD formulation by LC-MS/MS analysis. Format: ADME, organism-based. Conditions: in vivo. An outline of the steps:
as §4

Series [15] is described as follows: Oral bioavailability in Sprague-Dawley rat at 2.5 mg/kg using 30% SBE-beta-CD formulation by LC-MS/MS analysis. Conditions: in vivo. Format: ADME, organism-based. An outline of the steps: as §5
The nature of series [16]: Ex vivo receptor occupancy at GluN2B in Sprague-Dawley rat assessed as 3-[3H] 1-(azetidin-1-yl)-2-[6-(4-fluoro-3-methyl-phenyl)pyrrolo[3,2-b]pyridin-1-yl]-ethanone labelling at 3 mg/kg, po measured after 0.5 hrs by autoradiography. In kind it is functional. An outline of the steps: (§6)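 Rats dosed orally at 3 mg/kg in 20% HP-β-CD; brains taken at 0.5, 2 and 6 h. Ex vivo autoradiography of brain slices with the ³H pyrrolo[3,2-b]pyridine GluN2B tracer. Labelling expressed relative to matching brain areas of vehicle-treated animals; n=2, ± SEM.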

The nature of series [17]: Ex vivo receptor occupancy at GluN2B in Sprague-Dawley rat assessed as 3-[3H] 1-(azetidin-1-yl)-2-[6-(4-fluoro-3-methyl-phenyl)pyrrolo[3,2-b]pyridin-1-yl]-ethanone labelling at 3 mg/kg, po measured after 2 hrs by autoradiography. Format: functional. The essentials: as §6
Series [18] can be described thus: Ex vivo receptor occupancy at GluN2B in Sprague-Dawley rat assessed as 3-[3H] 1-(azetidin-1-yl)-2-[6-(4-fluoro-3-methyl-phenyl)pyrrolo[3,2-b]pyridin-1-yl]-ethanone labelling at 3 mg/kg, po measured after 6 hrs by autoradiography. Format: functional. An outline of the steps: as §6
A short description of series [19]: Cmax in Sprague-Dawley rat brain at 3 mg/kg, po after 2 hrs by LC-MS/MS analysis. Format: ADME, organism-based. Further details: route oral, dose 3 mg/kg, time 2 hrs. An outline of the steps:
(§7)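 Oral dose of 3 mg/kg in 20% HP-β-CD to rats. Brain concentration was measured alongside ex vivo GluN2B occupancy over a 6 h time course (0.5, 2 and 6 h), n=2.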

Series [20] can be described thus: Tmax in Sprague-Dawley rat brain at 3 mg/kg, po by LC-MS/MS analysis. In kind it is ADME, organism-based. The essentials: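 Rats dosed orally at 3 mg/kg in 20% HP-β-CD. Brain concentrations were measured over a 6 h time course (0.5, 2, 6 h) alongside ex vivo GluN2B occupancy, n=2.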
Series [21] is described as follows: Solubility of compound in 30% sulfobutylether-beta-cyclodextrin at 0.5 mg/ml. In kind it is physicochemical. The essentials:
(§8)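 Solubility of the compound assessed in dosing excipients, including 30% SBE-β-CD, 50% PEG-400 and 20% HP-β-CD. The aim was a solution usable for rat dosing; the 20% HP-β-CD formulation was checked for a 0.1 mg/mL solution to support a 0.5 mg/kg dose.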

A short description of series [22]: Clearance in Sprague-Dawley rat at 0.1 mg/kg, iv by LC-MS/MS analysis. Format: ADME, organism-based. The note with it: in vivo. An outline of the steps:
(§9)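 Rat PK with IV and PO dosing, n=3. The usual doses were 0.5 mg/kg IV and 2.5 mg/kg PO in 20% HP-β-CD. One compound was instead given at 0.1 mg/kg IV and 0.5 mg/kg PO.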

Series [23] in a line: Volume of distribution at steady state in Sprague-Dawley rat at 0.1 mg/kg, iv or 0.5 mg/kg, po by LC-MS/MS analysis. Format: ADME, organism-based. Conditions: in vivo, read-out: Vdss. An outline of the steps: (§10)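 Rat PK with doses of 0.1 mg/kg i.v. and 0.5 mg/kg p.o., vehicle 20% HP-β-CD. n=3, values given as mean ± SD.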
Series [24] in a line: Half life in Sprague-Dawley rat at 0.1 mg/kg, iv or 0.5 mg/kg, po by LC-MS/MS analysis. In kind it is ADME, organism-based. Conditions: in vivo. An outline of the steps: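 Rat PK with 0.1 mg/kg i.v. and 0.5 mg/kg p.o. doses, n=3 ± SD.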
A short description of series [25]: Cmax in Sprague-Dawley rat at 0.1 mg/kg, iv or 0.5 mg/kg, po by LC-MS/MS analysis. In kind it is ADME, organism-based. Further details: dose 0.5 mg/kg. Conditions: in vivo. An outline of the steps:
as §9

The nature of series [26]: AUC (infinity) in Sprague-Dawley rat at 0.1 mg/kg, iv or 0.5 mg/kg, po by LC-MS/MS analysis. Conditions: in vivo. Also noted: dose 0.5 mg/kg. In kind it is ADME, organism-based. An outline of the steps: as §9
The nature of series [27]: Tmax in Sprague-Dawley rat at 0.1 mg/kg, iv or 0.5 mg/kg, po by LC-MS/MS analysis. Format: ADME, organism-based. Conditions: in vivo. The essentials:
as §10

The nature of series [28]: Oral bioavailability in Sprague-Dawley rat at 0.5 mg/kg by LC-MS/MS analysis. Conditions: in vivo. In kind it is ADME, organism-based.
Series [29] is described as follows: Solubility of compound in 100% polyethylene glycol 400 at 0.5 mg/ml. Format: physicochemical.
Series [30] in a line: Solubility of compound in 20% hydroxypropyl-beta-cyclodextrin at 0.1 mg/ml. In kind it is physicochemical. The essentials:
as §8

A short description of series [31]: Cmax in Sprague-Dawley rat brain at 3 mg/kg, po after 6 hrs by LC-MS/MS analysis. Further details: route oral, dose 3 mg/kg, time 6 hrs. Format: ADME, organism-based. An outline of the steps:
as §7

Voltage-gated inwardly rectifying potassium channel KCNH2, sequence (Q12809 whole entry): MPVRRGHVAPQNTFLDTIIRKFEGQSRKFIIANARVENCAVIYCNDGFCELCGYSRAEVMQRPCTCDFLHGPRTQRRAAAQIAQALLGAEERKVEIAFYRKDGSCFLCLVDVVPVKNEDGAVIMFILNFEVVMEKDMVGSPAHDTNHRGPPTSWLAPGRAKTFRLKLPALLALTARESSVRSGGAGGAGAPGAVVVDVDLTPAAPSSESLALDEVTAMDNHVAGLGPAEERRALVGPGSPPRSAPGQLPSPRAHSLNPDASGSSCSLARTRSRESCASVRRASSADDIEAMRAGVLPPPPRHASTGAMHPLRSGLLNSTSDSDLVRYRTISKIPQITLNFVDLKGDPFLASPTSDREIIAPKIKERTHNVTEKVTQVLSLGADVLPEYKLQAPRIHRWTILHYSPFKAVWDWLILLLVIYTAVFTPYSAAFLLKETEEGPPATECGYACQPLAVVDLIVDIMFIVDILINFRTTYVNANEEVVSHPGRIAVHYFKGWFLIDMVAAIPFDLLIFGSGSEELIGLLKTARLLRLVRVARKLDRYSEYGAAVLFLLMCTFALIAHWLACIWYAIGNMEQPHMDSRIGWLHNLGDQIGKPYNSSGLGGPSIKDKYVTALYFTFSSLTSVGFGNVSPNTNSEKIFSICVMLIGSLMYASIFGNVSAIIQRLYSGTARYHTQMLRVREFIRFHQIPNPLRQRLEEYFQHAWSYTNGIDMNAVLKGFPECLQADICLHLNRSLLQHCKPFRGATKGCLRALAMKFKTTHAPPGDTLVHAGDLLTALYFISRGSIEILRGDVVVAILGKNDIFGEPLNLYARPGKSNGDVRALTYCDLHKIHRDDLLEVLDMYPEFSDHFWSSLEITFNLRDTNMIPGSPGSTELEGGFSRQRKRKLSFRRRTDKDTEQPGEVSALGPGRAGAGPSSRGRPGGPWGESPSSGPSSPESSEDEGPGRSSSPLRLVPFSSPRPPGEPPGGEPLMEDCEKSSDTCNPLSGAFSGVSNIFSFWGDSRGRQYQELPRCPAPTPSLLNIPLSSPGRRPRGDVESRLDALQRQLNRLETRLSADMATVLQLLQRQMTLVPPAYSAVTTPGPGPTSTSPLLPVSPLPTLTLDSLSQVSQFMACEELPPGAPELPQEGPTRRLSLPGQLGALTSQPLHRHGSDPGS

As for `Cn1c(=O)n(CC(=O)N2CC(F)C2)c2cc(-c3ccc(C(F)(F)F)s3)cnc21`, the IC50 in series [1] was 71 nM; in series [5], more than 10000 nM. In addition, the solubility at 72 h in series [2] and in series [3] was less than 4 µM throughout. For the same compound, the efflux ratio at 1 h, 5 µM in series [4] was determined as 3.7. This compound came in with a Ki in series [6] of 21 nM. The values for the hepatic extraction ratio at 1 µM in series [7] and in [8] were less than 0.3 and 0.17, respectively. In series [9], this compound displayed a clearance of 20 mL/min/kg. In series [10], the Vd was 0.9 L/kg. The half-life in [11] is 0.9 h. Further, the Cmax was 1000 ng/mL in series [12] and 728 ng/g in series [19]. The AUC(0-inf) in series [13] is 3610 ng·h/mL. In addition, the values for the Tmax in series [14] and in series [20] were 1 h and 2 h, respectively. Moreover, the bioavailability in [15] was determined as 109%. Also, the Occ in [16] was found to be 74%; in series [17], 71%; in [18] it was 24%.
Consider `CN(C)C(=O)Cn1c(=O)n(C)c2ncc(-c3ccc(C(F)(F)F)s3)cc21`, for which the IC50 is 29 nM in series [1] and more than 10000 nM in series [5]. Besides, the solubility at 72 h in series [2] and in series [3] was less than 4 µM throughout. For the same compound, the efflux ratio at 1 h, 5 µM in [4] is 1.4. Besides, in series [6], affinity was put at a Ki of 12 nM. The results for the hepatic extraction ratio at 1 µM in series [7] and in series [8] were less than 0.3 and less than 0.17, respectively. The values for the solubility entry in series [21], in series [29] and in series [30] were “Insoluble”, “Insoluble” and “Soluble”, respectively. Moreover, the clearance in series [22] turned out to be 14 mL/min/kg. The Vd in series [23] is 1.2 L/kg. In addition, the half-life in series [24] is 1.3 h. The Cmax in series [25] worked out at 188 ng/mL; in series [19], 1260 ng/g; in series [31], 598 ng/g. In series [26], the AUC(0-inf) was found to be 912 ng·h/mL. Besides, the Tmax in series [27] came to 1 h; in [20] it was 2 h. In addition, in series [28], the bioavailability came to 121%. Besides, the values for the Occ in [16], in [17] and in [18] were 79%, 80% and 77%, respectively.

(Values after ChEMBL document CHEMBL4725355, “Design, Synthesis, and Preclinical Evaluation of 3-Methyl-6-(5-thiophenyl)-1,3-dihydro-imidazo[4,5-b]pyridin-2-ones as Selective GluN2B Negative Allosteric Modulators for the Treatment of Mood Disorders” (J Med Chem, 2020).)
